CSC inhib = cancer stem cell inhibition; cancer stem cell-like cells viability, luminescence; inhibition, % at 7.5 µM; 300,000 compounds, 1.1% hits; in the data active = inhibition above about 75%; tested in HMLE shEcad cells
HIF activator = HIF pathway transcriptional activation | U2OS HRE-luciferase reporter, luminescence; normalized: DMSO 0%, desferrioxamine 100% | activation, % at 7.5 µM (by protocol) | 300,000 compounds, 0.32% hits | AID 1910;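 active = mean activation of at least 10% of the iron chelator positive control signal, with at least half of replicates also reaching 10%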
PfHsp90 set2 = reduces growth (ATP signal) of yeast expressing P. falciparum Hsp90; S. cerevisiae expressing PfHsp90, BacTiter-Glo ATP, 48 h; yeast lacking PDR1 and PDR3 efflux regulators; inhibition, % at 9.4 µM; 310,000 compounds, 0.32% hits; AID 504621;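 active = every replicate shows inhibition above about 80%, whatever the replicate mean, limit read from the data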;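 note: 0% = DMSO neutral controls and 100% = 20 µM radicicol positive controls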
T cruzi inh = T. cruzi replication inhibition; T. cruzi beta-gal in NIH3T3, luminescence, 90 h; inhibition, % (no concentration beside the values); 300,000 compounds, 1.4% hits;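 active = mean inhibition across valid replicates above about 55%, limit read from the data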;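 note: signal also drops with host cell toxicity which is not excluded here; 0% = plate median of DMSO wells and 100% = zero luminescence signal; higher percent means less beta-gal luminescence so fewer parasites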
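Assay system: NIH/3T3 fibroblasts plus reporter T. cruzi. Amount: NIH/3T3 cells, 5,000 per well. Buffer or medium: DMEM, 2% fetal bovine serum. Doses: compound pinned at 50 nL/well, DMSO. Schedule: ≥90 h infection period, 3 h prior cell attachment. Signal: luminescent β-galactosidase signal after 60 min lysis. Read-out: parasite load inhibition, %.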
Beta apoptosis = beta cell apoptosis inhibition | protection from apoptosis, % (concentration not given with the values) | 300,000 compounds, 0.8% hits | INS-1E cytokine-induced death, ATP luminescence, 48 h; percent of positive-control rescue, neutral wells zero;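 active = Every replicate reaches about 75%, or at least half do and their mean reaches it too, limit read from the data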;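 note: 0% = cytokine-treated negative control wells and 100% = positive control rescue; higher means more ATP so stronger rescue from cytokine killing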
SKKanGAS inh = SKKanGAS growth inhibition | S. pyogenes SKKanGAS, kanamycin growth, BacTiter-Glo, 6 h | inhibition, % at 7.5 µM | 300,000 compounds, 1.3% hits;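 active = mean replicate score, as percent of positive control median, at least 50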;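 note: strain carries kanamycin resistance gene driven by streptokinase promoter and grows in 40 µg/ml kanamycin; loss of luminescence reflects streptokinase promoter inhibition or plain growth inhibition; 0% = median of DMSO wells and 100% = positive control at its reference dose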
An asterisk follows results filed as active; . = not tested or not shown. Rows were chosen to be rich in hits. Some 3.6% of all compounds tested hit in one or more screens of this group.

SMILES	CSC inhib	HIF activator	PfHsp90 set2	T cruzi inh	Beta apoptosis	SKKanGAS inh
CCCNC(=O)c1nc(C)n(-c2ccc([N+](=O)[O-])cc2)n1	-5	0	0	2	-11	-3
CCOC(=O)c1c(NS(=O)(=O)c2ccc(Br)cc2)sc2c1CCC2	-2	-2	-26	-12	9	79*
CCOc1ccc(N/C(N)=N/c2nc(CSc3nnnn3-c3ccccc3)cc(=O)[nH]2)cc1	.	0	3	-10	2	-2
COc1ccc(/C=C/C(=O)OCC(=O)Nc2ccc(Cl)c(S(=O)(=O)N(C)C)c2)cc1OC	4	0	-2	-15	-2	12
CCOC(=O)c1ccc(N2C(=O)CC(N(C)CCc3ccc(OC)c(OC)c3)C2=O)cc1 (stereo not drawn)	-3	0	112*	-9	-6	-7
O=C1C2C(c3ccccc3)CC=CC2[C@H](c2ccc3ccccc3c2)N1Cc1ccccc1 (stereo partly drawn)	56	-1	-12	16	10	24
Cc1cc(C)c(S(=O)(=O)N2CCN(c3ccc([N+](=O)[O-])c(-n4nc(C)cc4C)c3)CC2)c(C)c1	2	-1	4	61*	6	9
O=c1c2c(nc3c(-c4ccc(Cl)cc4)c[nH]n13)CCC2	7	0	-29	-128	21	66*
O=C(C1CCCCC1)N1CCC(c2nc3c(nnn3Cc3c(F)cccc3Cl)c(=O)[nH]2)CC1	-2	-21	-8	4	10	68*
CC(C)C(=O)Nc1cccc(C(=O)Nc2ccc(S(=O)(=O)Nc3nccs3)cc2)c1	-2	1	15	-8	.	5
Cc1ncc([N+](=O)[O-])n1CC(=O)Nc1ccc(Br)cc1	-17	1	1	8	-17	-13
C=CCn1c(N)c(C(=O)Nc2cccc(C)c2)c2nc3ccccc3nc21	25	0	-10	46	-1	51*
O=[N+]([O-])c1ccc(N/N=C/c2c[nH]c3ccccc23)c(S(=O)(=O)Nc2ccc(Cl)cc2)c1	101*	0	-2	29	12	77*
Cc1ccccc1CSc1nnc(NC(=O)C2COc3ccccc3O2)s1 (stereo not drawn)	.	0	-22	-6	-7	18
O=S(=O)(NCC(c1cccnc1)N1CCN(Cc2ccccc2)CC1)c1cc(F)ccc1F (stereo not drawn)	0	-1	-5	59*	6	1
CS(=O)(=O)N1CCc2cc(-c3csc(NC(=O)Cc4cccs4)n3)ccc21	46	0	5	60*	20	14
COc1ccc(OC)c(NS(=O)(=O)c2c(C(=O)N3CCCCCC3)c(C)n(C)c2C)c1	-1	0	-10	2	-6	1
CCn1c(=O)n(CC)c2cc(NS(=O)(=O)c3ccccc3)ccc21	-2	0	-1	-1	-3	-1
NNC(=O)c1nn(-c2ccc(Cl)cc2)cc1O	-9	2	12	15	75*	-1
FC(F)(F)c1cccc(CNC2c3ccccc3-c3ccccc32)c1	6	-22	-5	13	-3	75*
CCOc1ccc(S(=O)(=O)N(CC)CC(=O)NC2CCS(=O)(=O)C2)cc1 (stereo not drawn)	.	.	17	.	-2	.
c1ccc(CSC2=NNC(c3ccccn3)S2)cc1 (stereo not drawn)	125*	14*	21	63*	52	83*
Cc1cccc(C)c1NC(=O)CN(C)S(=O)(=O)c1ccc(-c2ccc(=O)[nH]n2)s1	7	-1	15	0	3	5
COc1ccc(NC(=O)CSc2nc(C)cs2)c([N+](=O)[O-])c1	-13	.	6	.	-1	.
N=C1c2ccccc2CN1NC(=O)COc1ccc(Cl)cc1	-9	0	8	-9	-8	.
SMILES	CSC inhib	HIF activator	PfHsp90 set2	T cruzi inh	Beta apoptosis	SKKanGAS inh
COc1ccc([N+](=O)[O-])cc1NC(=O)COC(=O)C1CC1	.	1	.	56*	5	7
CCOC(=O)c1[nH]c2ccc(OC)cc2c1NC(=O)/C=C/c1ccc2c(c1)OCO2	16	0	-4	14	4	-2
CCOc1c(OC(C)=O)ccc(/C=C/c2ccc3cccc(OC)c3n2)c1[N+](=O)[O-]	43	.	-1	-7	-10	3
CCN(CC(=O)Nc1ccc(NC(C)=O)cc1)C(=O)c1cc([N+](=O)[O-])ccc1Sc1ccc(Cl)cc1	.	.	-5	.	.	.
O=S(=O)(c1ccc(Cl)cc1)N1CCN(Cc2ccc(O)c3ncccc23)CC1	89*	4	.	55*	86*	6
Nc1c(C(=O)NCc2ccco2)nnn1Cc1ccccc1	-1	0	4	-5	-1	-1
O=c1cc(CSc2ccc(Cl)cc2)nc(-c2ccccc2)[nH]1	-14	0	-17	-24	2	4
CCCC[n+]1ccn(C2=C([O-])c3ccccc3C(=O)/C2=N\S(=O)(=O)c2ccc(Cl)cc2)c1	27	-1	9	10	114*	61*
Cc1cccc(N=N/C(=C\O)C(=O)c2cccs2)c1	92*	0	-56	29	13	0
CCOC(=O)c1sc(NC(=O)c2cc(-c3ccccc3C)nc3ccccc23)c(C#N)c1C	89*	0	-23	4	39	51*
COc1ccc(CN2CCN(C(=O)CCC(=O)c3ccc(C)s3)CC2)cc1OC	.	.	7	.	-2	.
CCC1(C)Cc2ccccc2-c2c1c(=O)n(-c1ccc(C)cc1)c1nnnn21 (stereo not drawn)	26	2	5	21	2	-1
CN(C)CCCSc1nc2ccccc2s1	-16	1	-22	71*	0	-24
Cc1ccn2c(=O)nc(SCC(=O)N3N=C(c4cccs4)CC3c3ccc(F)cc3)nc2c1 (stereo not drawn)	-4	0	.	59*	7	20
CC1CCCN(C(=O)C2CCN(S(=O)(=O)c3cccs3)CC2)C1 (stereo not drawn)	.	.	-3	.	.	.
COc1ccc(CNCCc2ccc(Cl)cc2)cc1OCc1ccccc1	45	-1	-1	70*	40	2
O=C(O)CN1C(=O)/C(=C\c2cc(Br)ccc2OCc2ccc([N+](=O)[O-])cc2)SC1=S	24	2	-54	-1	-3	32
CCOC(=O)c1c(NC(C)=O)sc2c(OCC(O)CN(CC)CC)c(Br)ccc12 (stereo not drawn)	25	-6	9	48	27	0
COc1cccc(NC(=S)NN=C2CCCCCC2)c1	.	2	10	25	.	52*
COc1cc(NC(=O)c2cccs2)cc(OC)c1	-5	1	-11	4	2	-1
Cc1ccc(/C=C(\C#N)c2nn(-c3ccccc3)c(N)c2C#N)cc1	39	9.8*	9	20	-6	27
CC1CC(C)CN(S(=O)(=O)c2ccc3c(c2)oc(=O)n3CC(=O)NCCCOC(C)C)C1 (stereo not drawn)	-15	31*	1	-1	2	0

Screening data deposited in PubChem BioAssay by Broad Institute.
